From ChEMBL document CHEMBL1641468, “Synthesis of modified siRNA bearing C-5 polyamine-substituted pyrimidine nucleoside in their 3'-overhang regions and its RNAi activity” (Bioorg Med Chem Lett, 2011)
The source made the active and inactive calls. The calls are words filed in the database; no cut-off is given here.

Key:
[1] = target: T1, Hepatocyte nuclear factor 4-alpha (Homo sapiens) (UniProt P41235); assay: Inhibition of HNF4alpha mRNA expression in human HepG2 cells after 24 hrs by real-time RT-PCR
T1 sequence (whole entry): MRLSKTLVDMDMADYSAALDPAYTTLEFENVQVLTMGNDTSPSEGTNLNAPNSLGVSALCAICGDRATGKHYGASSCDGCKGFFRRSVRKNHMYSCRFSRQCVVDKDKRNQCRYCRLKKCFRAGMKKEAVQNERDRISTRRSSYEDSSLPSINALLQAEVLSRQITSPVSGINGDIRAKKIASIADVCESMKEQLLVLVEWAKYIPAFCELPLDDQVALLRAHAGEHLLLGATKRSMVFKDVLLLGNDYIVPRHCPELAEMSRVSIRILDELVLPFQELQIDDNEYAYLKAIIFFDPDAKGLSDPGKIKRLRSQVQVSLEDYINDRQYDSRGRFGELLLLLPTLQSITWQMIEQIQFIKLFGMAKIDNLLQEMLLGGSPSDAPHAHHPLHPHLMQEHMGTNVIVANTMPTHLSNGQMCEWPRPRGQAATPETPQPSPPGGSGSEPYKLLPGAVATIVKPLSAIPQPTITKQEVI

[2] = target: T1, Hepatocyte nuclear factor 4-alpha (Homo sapiens); assay: Inhibition of HNF4alpha mRNA expression in human HepG2 cells after 24 hrs by RT-PCR analysis; assay type: cell-based; details: in the assay text read “after 48 hrs” for “after 24 hrs”
Method in brief: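 HepG2 cells were grown in DMEM with 5% FBS at 37 °C and transfected with siRNA using a transfection reagent. After 24 h at 37 °C, the medium was changed to DMEM with 10% FBS and cells were incubated a further 24 h. Total RNA was reverse-transcribed for real-time PCR (40 cycles). HNF4α mRNA was normalized to GAPDH by ΔΔCt and expressed relative to nonsense control siRNA, using the mean Ct of duplicate PCRs from independent cells.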

Compound: Cc1cn([C@H]2C[C@H](OP(=O)(O)OC[C@H]3O[C@@H](n4cc(C)c(=O)[nH]c4=O)C[C@@H]3O)[C@@H](COP(=O)(O)O[C@@H]3[C@H](O)[C@@H](COP(=O)(O)O[C@H]4[C@@H](O)[C@H](n5cnc6c(N)ncnc65)O[C@@H]4COP(=O)(O)O[C@H]4[C@@H](O)[C@H](n5ccc(N)nc5=O)O[C@@H]4COP(=O)(O)O[C@H]4[C@@H](O)[C@H](n5cnc6c(N)ncnc65)O[C@@H]4COP(=O)(O)O[C@@H]4[C@H](O)[C@@H](COP(=O)(O)O[C@@H]5[C@H](O)[C@@H](COP(=O)(O)O[C@H]6[C@@H](O)[C@H](n7ccc(=O)[nH]c7=O)O[C@@H]6COP(=O)(O)O[C@@H]6[C@H](O)[C@@H](COP(=O)(O)O[C@@H]7[C@H](O)[C@@H](COP(=O)(O)O[C@H]8[C@@H](O)[C@H](n9ccc(=O)[nH]c9=O)O[C@@H]8COP(=O)(O)O[C@@H]8[C@H](O)[C@@H](COP(=O)(O)O[C@H]9[C@@H](O)[C@H](n%10ccc(N)nc%10=O)O[C@@H]9COP(=O)(O)O[C@@H]9[C@H](O)[C@@H](COP(=O)(O)O[C@H]%10[C@@H](O)[C@H](n%11ccc(=O)[nH]c%11=O)O[C@@H]%10COP(=O)(O)O[C@@H]%10[C@H](O)[C@@H](COP(=O)(O)O[C@H]%11[C@@H](O)[C@H](n%12cnc%13c(N)ncnc%13%12)O[C@@H]%11COP(=O)(O)O[C@H]%11[C@@H](O)[C@H](n%12ccc(N)nc%12=O)O[C@@H]%11COP(=O)(O)O[C@@H]%11[C@H](O)[C@@H](COP(=O)(O)O[C@H]%12[C@@H](O)[C@H](n%13cnc%14c(=O)[nH]c(N)nc%14%13)O[C@@H]%12COP(=O)(O)O)O[C@H]%11n%11cnc%12c(=O)[nH]c(N)nc%12%11)O[C@H]%10n%10cnc%11c(=O)[nH]c(N)nc%11%10)O[C@H]9n9cnc%10c(=O)[nH]c(N)nc%109)O[C@H]8n8cnc9c(=O)[nH]c(N)nc98)O[C@H]7n7cnc8c(=O)[nH]c(N)nc87)O[C@H]6n6cnc7c(=O)[nH]c(N)nc76)O[C@H]5n5cnc6c(=O)[nH]c(N)nc65)O[C@H]4n4cnc5c(=O)[nH]c(N)nc54)O[C@H]3n3cnc4c(N)ncnc43)O2)c(=O)[nH]c1=O
- Activity [1]: Active
- Activity [2]: Active

Compound: NCCN(CCN)CCNC(=O)Cc1cn([C@H]2C[C@H](OP(=O)(O)OC[C@H]3O[C@@H](n4cc(CC(=O)NCCN(CCN)CCN)c(=O)[nH]c4=O)C[C@@H]3O)[C@@H](COP(=O)(O)O[C@H]3[C@@H](O)[C@H](n4ccc(N)nc4=O)O[C@@H]3COP(=O)(O)O[C@H]3[C@@H](O)[C@H](n4ccc(N)nc4=O)O[C@@H]3COP(=O)(O)O[C@@H]3[C@H](O)[C@@H](COP(=O)(O)O[C@H]4[C@@H](O)[C@H](n5ccc(=O)[nH]c5=O)O[C@@H]4COP(=O)(O)O[C@H]4[C@@H](O)[C@H](n5ccc(N)nc5=O)O[C@@H]4COP(=O)(O)O[C@H]4[C@@H](O)[C@H](n5cnc6c(N)ncnc65)O[C@@H]4COP(=O)(O)O[C@H]4[C@@H](O)[C@H](n5ccc(N)nc5=O)O[C@@H]4COP(=O)(O)O[C@@H]4[C@H](O)[C@@H](COP(=O)(O)O[C@H]5[C@@H](O)[C@H](n6ccc(N)nc6=O)O[C@@H]5COP(=O)(O)O[C@H]5[C@@H](O)[C@H](n6cnc7c(N)ncnc76)O[C@@H]5COP(=O)(O)O[C@H]5[C@@H](O)[C@H](n6ccc(N)nc6=O)O[C@@H]5COP(=O)(O)O[C@H]5[C@@H](O)[C@H](n6ccc(N)nc6=O)O[C@@H]5COP(=O)(O)O[C@H]5[C@@H](O)[C@H](n6cnc7c(N)ncnc76)O[C@@H]5COP(=O)(O)O[C@H]5[C@@H](O)[C@H](n6ccc(N)nc6=O)O[C@@H]5COP(=O)(O)O[C@H]5[C@@H](O)[C@H](n6ccc(N)nc6=O)O[C@@H]5COP(=O)(O)O[C@H]5[C@@H](O)[C@H](n6ccc(=O)[nH]c6=O)O[C@@H]5COP(=O)(O)O[C@@H]5[C@H](O)[C@@H](COP(=O)(O)O[C@H]6[C@@H](O)[C@H](n7ccc(=O)[nH]c7=O)O[C@@H]6COP(=O)(O)O[C@H]6[C@@H](O)[C@H](n7ccc(=O)[nH]c7=O)O[C@@H]6COP(=O)(O)O)O[C@H]5n5cnc6c(=O)[nH]c(N)nc65)O[C@H]4n4cnc5c(=O)[nH]c(N)nc54)O[C@H]3n3cnc4c(=O)[nH]c(N)nc43)O2)c(=O)[nH]c1=O
- Activity [1]: Active
- Activity [2]: Active

Compound: Cc1cn([C@H]2C[C@H](OP(=O)(O)OC[C@H]3O[C@@H](n4cc(C)c(=O)[nH]c4=O)C[C@@H]3O)[C@@H](COP(=O)(O)O[C@H]3[C@@H](O)[C@H](n4ccc(N)nc4=O)O[C@@H]3COP(=O)(O)O[C@H]3[C@@H](O)[C@H](n4ccc(N)nc4=O)O[C@@H]3COP(=O)(O)O[C@@H]3[C@H](O)[C@@H](COP(=O)(O)O[C@H]4[C@@H](O)[C@H](n5ccc(=O)[nH]c5=O)O[C@@H]4COP(=O)(O)O[C@H]4[C@@H](O)[C@H](n5ccc(N)nc5=O)O[C@@H]4COP(=O)(O)O[C@H]4[C@@H](O)[C@H](n5cnc6c(N)ncnc65)O[C@@H]4COP(=O)(O)O[C@H]4[C@@H](O)[C@H](n5ccc(N)nc5=O)O[C@@H]4COP(=O)(O)O[C@@H]4[C@H](O)[C@@H](COP(=O)(O)O[C@H]5[C@@H](O)[C@H](n6ccc(N)nc6=O)O[C@@H]5COP(=O)(O)O[C@H]5[C@@H](O)[C@H](n6cnc7c(N)ncnc76)O[C@@H]5COP(=O)(O)O[C@H]5[C@@H](O)[C@H](n6ccc(N)nc6=O)O[C@@H]5COP(=O)(O)O[C@H]5[C@@H](O)[C@H](n6ccc(N)nc6=O)O[C@@H]5COP(=O)(O)O[C@H]5[C@@H](O)[C@H](n6cnc7c(N)ncnc76)O[C@@H]5COP(=O)(O)O[C@H]5[C@@H](O)[C@H](n6ccc(N)nc6=O)O[C@@H]5COP(=O)(O)O[C@H]5[C@@H](O)[C@H](n6ccc(N)nc6=O)O[C@@H]5COP(=O)(O)O[C@H]5[C@@H](O)[C@H](n6ccc(=O)[nH]c6=O)O[C@@H]5COP(=O)(O)O[C@@H]5[C@H](O)[C@@H](COP(=O)(O)O[C@H]6[C@@H](O)[C@H](n7ccc(=O)[nH]c7=O)O[C@@H]6COP(=O)(O)O[C@H]6[C@@H](O)[C@H](n7ccc(=O)[nH]c7=O)O[C@@H]6COP(=O)(O)O)O[C@H]5n5cnc6c(=O)[nH]c(N)nc65)O[C@H]4n4cnc5c(=O)[nH]c(N)nc54)O[C@H]3n3cnc4c(=O)[nH]c(N)nc43)O2)c(=O)[nH]c1=O
- Activity [1]: Active
- Activity [2]: Active

Compound: Cc1cn([C@H]2C[C@H](OP(=O)(O)OC[C@H]3O[C@@H](n4cc(CC(=O)NCCN(CCN)CCN)c(=O)[nH]c4=O)C[C@@H]3O)[C@@H](COP(=O)(O)O[C@H]3[C@@H](O)[C@H](n4ccc(N)nc4=O)O[C@@H]3COP(=O)(O)O[C@H]3[C@@H](O)[C@H](n4ccc(N)nc4=O)O[C@@H]3COP(=O)(O)O[C@@H]3[C@H](O)[C@@H](COP(=O)(O)O[C@H]4[C@@H](O)[C@H](n5ccc(=O)[nH]c5=O)O[C@@H]4COP(=O)(O)O[C@H]4[C@@H](O)[C@H](n5ccc(N)nc5=O)O[C@@H]4COP(=O)(O)O[C@H]4[C@@H](O)[C@H](n5cnc6c(N)ncnc65)O[C@@H]4COP(=O)(O)O[C@H]4[C@@H](O)[C@H](n5ccc(N)nc5=O)O[C@@H]4COP(=O)(O)O[C@@H]4[C@H](O)[C@@H](COP(=O)(O)O[C@H]5[C@@H](O)[C@H](n6ccc(N)nc6=O)O[C@@H]5COP(=O)(O)O[C@H]5[C@@H](O)[C@H](n6cnc7c(N)ncnc76)O[C@@H]5COP(=O)(O)O[C@H]5[C@@H](O)[C@H](n6ccc(N)nc6=O)O[C@@H]5COP(=O)(O)O[C@H]5[C@@H](O)[C@H](n6ccc(N)nc6=O)O[C@@H]5COP(=O)(O)O[C@H]5[C@@H](O)[C@H](n6cnc7c(N)ncnc76)O[C@@H]5COP(=O)(O)O[C@H]5[C@@H](O)[C@H](n6ccc(N)nc6=O)O[C@@H]5COP(=O)(O)O[C@H]5[C@@H](O)[C@H](n6ccc(N)nc6=O)O[C@@H]5COP(=O)(O)O[C@H]5[C@@H](O)[C@H](n6ccc(=O)[nH]c6=O)O[C@@H]5COP(=O)(O)O[C@@H]5[C@H](O)[C@@H](COP(=O)(O)O[C@H]6[C@@H](O)[C@H](n7ccc(=O)[nH]c7=O)O[C@@H]6COP(=O)(O)O[C@H]6[C@@H](O)[C@H](n7ccc(=O)[nH]c7=O)O[C@@H]6COP(=O)(O)O)O[C@H]5n5cnc6c(=O)[nH]c(N)nc65)O[C@H]4n4cnc5c(=O)[nH]c(N)nc54)O[C@H]3n3cnc4c(=O)[nH]c(N)nc43)O2)c(=O)[nH]c1=O
- Activity [1]: Active
- Activity [2]: Active
